Results from ChEMBL document CHEMBL3525986, “Nicotinamide N-oxidation by CYP2E1 in human liver microsomes” (Drug Metab Dispos, 2013).

Key:
Format in all cases: ADME
[1] = target: T1, Cytochrome P450 2E1 (Homo sapiens, UniProt P05181); assay: Drug metabolism in human liver microsomes assessed as diethyldithiocarbamate-mediated reduction of CYP2E1-mediated nicotinamide N-oxide formation at 2 mM by HPLC analysis relative to control; settings: 2000 µM
Procedure, shortened: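 Microsomes (1 mg/ml HLM, 1mM NADPH, pH 7.4) were preincubated 30 min with 100 μM diethyldithiocarbamate (final 0.1% methanol). Then 2 mM NAM was added for 30 min at 37°C. N-oxide was quantified by HILIC HPLC at 254 nm versus control. Triplicate means, t-test.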

[2] = target: T1, Cytochrome P450 2E1; assay: Drug metabolism in human liver microsomes assessed as CYP2E1-mediated nicotinamide N-oxide formation preincubated for 5 mins at 45 degC after 30 mins by HPLC analysis in absence of NADPH; settings: 0.5 h
Procedure, shortened: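 Before assay, HLM were heated 5 min at 45°C with or without NADPH. Incubation then ran with 2 mM NAM for 30 min in pH 7.4 phosphate buffer. NAM N-oxide was quantified by HILIC HPLC (UV 254 nm) from a standard curve. Triplicate determinations, t-test.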

[3] = target: T1, Cytochrome P450 2E1; assay: Drug metabolism in insect microsomes assessed as CYP2E1 (unknown origin)-mediated nicotinamide N-oxide formation after 30 mins by HPLC analysis; settings: 0.5 h
Procedure, shortened: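 Insect cell microsomes overexpressing CYP2E1 were diluted 4-fold with control insect microsomes. Otherwise run as for HLM: pH 7.4 phosphate, 1mM NADPH, 37°C, 30 min, across a range of NAM concentrations. Methanol stop, HILIC HPLC with UV at 254 nm. Triplicates.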

[4] = target: T1, Cytochrome P450 2E1; assay: Drug metabolism in human liver microsomes assessed as antibody-mediated reduction in CYP2E1-mediated nicotinamide N-oxide formation at 2 mM by HPLC analysis relative to control; set-up: scale not given: the % may be the effect or the level left; settings: 2000 µM
Procedure, shortened: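 HLM (1 mg/ml, pH 7.4 phosphate, 1mM NADPH) were preincubated 5 min at 37°C with 15 microgram anti-CYP2E1 or control mouse antibody. Control antibody was dialysed against Tris to remove azide. Then 2 mM NAM was added for 30 min. HPLC-UV 254 nm quantitation was expressed against the control antibody. Triplicates.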

[5] = target: T1, Cytochrome P450 2E1; assay: Drug metabolism in human liver microsomes assessed as CYP2E1-mediated nicotinamide N-oxide formation at 3 mM after 30 mins by HPLC analysis; settings: 0.5 h, 3000 µM
Procedure, shortened: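 Pooled human liver microsomes at 1 mg/ml in 0.1 M NaH2PO4, pH 7.4, with 1mM NADPH were preincubated 2 min at 37°C. NAM was added at varied concentrations and run 30 min, then stopped with ice-cold methanol. N-oxide was measured by HILIC HPLC with UV at 254 nm against a standard curve. Km and Vmax came from a Michaelis-Menten nonlinear fit. Triplicates.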

[6] = target: T1, Cytochrome P450 2E1; assay: Drug metabolism in human liver microsomes assessed as chlorzoxazone-mediated reduction of CYP2E1-mediated nicotinamide N-oxide formation at 2 mM by HPLC analysis relative to control; settings: 2000 µM
Procedure, shortened: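 Human liver microsomes (1 mg/ml, 1mM NADPH, pH 7.4) were incubated with 2 mM NAM plus 100 μM chlorzoxazone (final 1% acetonitrile) for 30 min at 37°C. Methanol quench, then HILIC HPLC, UV 254 nm. Compared against solvent control; triplicates, t-test.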

[7] = target: T2, Cytochrome P450 2B6 (Homo sapiens, UniProt P20813); assay: Drug metabolism in human liver microsomes assessed as CYP2B6-mediated nicotinamide N-oxide formation by HPLC analysis
T2 sequence (P20813 whole entry): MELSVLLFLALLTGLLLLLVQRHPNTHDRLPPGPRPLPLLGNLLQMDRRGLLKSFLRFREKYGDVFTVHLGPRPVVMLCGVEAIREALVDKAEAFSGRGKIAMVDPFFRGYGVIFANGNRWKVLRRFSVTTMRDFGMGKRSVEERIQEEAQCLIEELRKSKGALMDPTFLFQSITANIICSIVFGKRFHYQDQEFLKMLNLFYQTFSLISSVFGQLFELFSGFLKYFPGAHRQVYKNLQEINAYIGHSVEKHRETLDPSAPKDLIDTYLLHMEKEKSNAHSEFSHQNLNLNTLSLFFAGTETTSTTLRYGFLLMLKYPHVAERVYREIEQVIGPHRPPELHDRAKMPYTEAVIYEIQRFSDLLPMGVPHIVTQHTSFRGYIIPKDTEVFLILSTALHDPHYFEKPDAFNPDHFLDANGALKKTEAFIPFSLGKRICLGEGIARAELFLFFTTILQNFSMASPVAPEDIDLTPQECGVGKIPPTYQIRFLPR

[8] = target: T3, Cytochrome P450 2A6 (Homo sapiens, UniProt P11509); assay: Drug metabolism in human liver microsomes assessed as CYP2A6-mediated nicotinamide N-oxide formation by HPLC analysis
T3 sequence (P11509 whole entry): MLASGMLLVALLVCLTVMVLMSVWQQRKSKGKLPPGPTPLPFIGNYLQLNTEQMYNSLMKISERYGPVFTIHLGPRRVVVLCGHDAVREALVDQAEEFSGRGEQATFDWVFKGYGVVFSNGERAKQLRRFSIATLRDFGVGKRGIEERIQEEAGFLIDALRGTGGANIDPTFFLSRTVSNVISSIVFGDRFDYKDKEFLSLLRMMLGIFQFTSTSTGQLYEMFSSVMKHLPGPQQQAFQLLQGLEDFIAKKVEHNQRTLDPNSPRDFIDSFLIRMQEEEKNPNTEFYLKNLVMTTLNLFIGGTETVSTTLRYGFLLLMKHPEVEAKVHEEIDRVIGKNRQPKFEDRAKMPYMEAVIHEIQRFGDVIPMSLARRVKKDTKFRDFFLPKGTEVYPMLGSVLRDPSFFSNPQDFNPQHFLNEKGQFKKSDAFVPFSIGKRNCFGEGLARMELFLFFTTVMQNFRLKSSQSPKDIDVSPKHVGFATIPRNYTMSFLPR

[9] = target: T4, Flavin-containing monooxygenase 3 (Homo sapiens, UniProt P31513); assay: Drug metabolism in insect microsomes assessed as FMO3 (unknown origin)-mediated nicotinamide N-oxide formation after 30 mins by HPLC analysis; settings: 0.5 h
T4 sequence (P31513 whole entry): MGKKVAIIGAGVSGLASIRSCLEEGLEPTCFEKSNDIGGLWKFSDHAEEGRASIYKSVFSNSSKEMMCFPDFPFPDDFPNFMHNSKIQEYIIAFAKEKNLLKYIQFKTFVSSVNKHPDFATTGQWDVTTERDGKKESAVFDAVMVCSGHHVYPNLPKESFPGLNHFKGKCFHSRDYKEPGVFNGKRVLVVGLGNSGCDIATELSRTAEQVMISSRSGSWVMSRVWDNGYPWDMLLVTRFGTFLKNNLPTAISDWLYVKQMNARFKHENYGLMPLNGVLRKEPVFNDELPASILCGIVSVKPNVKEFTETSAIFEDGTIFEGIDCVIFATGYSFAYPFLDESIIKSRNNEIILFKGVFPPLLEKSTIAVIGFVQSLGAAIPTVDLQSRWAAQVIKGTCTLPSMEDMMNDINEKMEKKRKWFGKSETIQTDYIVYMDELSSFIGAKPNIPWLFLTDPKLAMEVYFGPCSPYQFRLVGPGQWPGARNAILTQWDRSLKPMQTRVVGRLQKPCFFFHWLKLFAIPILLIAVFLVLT

T1 sequence (P05181 whole entry): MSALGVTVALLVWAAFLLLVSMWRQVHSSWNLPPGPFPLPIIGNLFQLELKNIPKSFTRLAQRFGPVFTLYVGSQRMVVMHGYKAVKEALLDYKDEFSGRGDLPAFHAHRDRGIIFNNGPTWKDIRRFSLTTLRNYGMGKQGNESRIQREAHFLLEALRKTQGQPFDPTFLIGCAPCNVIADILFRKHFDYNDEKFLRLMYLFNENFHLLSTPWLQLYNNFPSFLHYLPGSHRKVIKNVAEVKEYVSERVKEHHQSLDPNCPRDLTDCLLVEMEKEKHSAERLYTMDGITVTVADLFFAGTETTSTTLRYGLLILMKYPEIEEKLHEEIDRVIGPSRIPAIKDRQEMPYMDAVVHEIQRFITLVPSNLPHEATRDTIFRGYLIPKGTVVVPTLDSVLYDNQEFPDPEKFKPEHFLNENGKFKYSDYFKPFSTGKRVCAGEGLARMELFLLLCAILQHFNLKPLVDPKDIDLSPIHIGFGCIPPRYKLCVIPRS

## NC(=O)c1cccnc1 [NIACINAMIDE]
[1]
  fold change (FC): 8
[2]
  Drug metabolism: metabolite_detected
[3]
  Drug metabolism: Dose-dependent effect
[4]
  Activity: < 8%
[5]
  Drug metabolism: metabolite_detected
[6]
  fold change (FC): > 5
[7]
  Drug metabolism: metabolite_not_detected
[8]
  Drug metabolism: metabolite_not_detected
[9]
  Drug metabolism: metabolite_not_detected
